# Screening results as filed in PubChem.
# HSP90 inh – inhibitors of HSP90 luciferase refolding in rabbit reticulocyte lysate | 290,000 compounds, 0.91% hits | luciferase refolding luminescence, 3 h | inhibition, % at 5.6 µM;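 active means inhibition above the screen-wide mean plus 3 SD, computed separately per campaign, cut at about 16% in these data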;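 further: 0% = DMSO wells and 100% = 60 µM geldanamycin wells; inhibitors lower the luminescence because luciferase stays unfolded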
# FLuc stim CS – affects firefly luciferase, flagging false hits in luciferase stimulation screens; P08659; 200,000 tested, under 10 active; activation factor at 10 µM; ATPlite luciferase biochemical, luminescence, 10 min; 0 = ATP-free wells, 1 = DMSO control;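 active means luciferase activation factor, scaled between plate controls, of at least 2 with compound at 10 µM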
# Target sequence (P08659 whole entry, looked up): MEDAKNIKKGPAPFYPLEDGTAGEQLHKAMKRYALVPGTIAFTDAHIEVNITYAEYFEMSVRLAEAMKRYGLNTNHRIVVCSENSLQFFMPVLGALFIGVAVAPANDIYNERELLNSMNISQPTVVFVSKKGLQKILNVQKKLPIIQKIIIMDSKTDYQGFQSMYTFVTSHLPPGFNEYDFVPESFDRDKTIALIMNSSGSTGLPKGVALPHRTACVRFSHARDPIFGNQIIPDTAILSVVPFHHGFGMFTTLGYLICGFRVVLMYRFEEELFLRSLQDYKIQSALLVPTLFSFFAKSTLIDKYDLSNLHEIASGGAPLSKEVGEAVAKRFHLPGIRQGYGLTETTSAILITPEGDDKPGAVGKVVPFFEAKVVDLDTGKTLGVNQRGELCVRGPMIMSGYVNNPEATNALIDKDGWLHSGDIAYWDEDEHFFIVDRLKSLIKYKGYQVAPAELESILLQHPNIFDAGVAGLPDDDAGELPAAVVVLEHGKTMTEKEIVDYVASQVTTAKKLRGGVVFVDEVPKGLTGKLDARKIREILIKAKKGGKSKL
#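 Assay system: Luciferase/luciferin detection reagent, cell-free biochemical luciferase assay / Also added: ATP substrate / Schedule: 10 min at ambient temperature / Measured by: luminescence measurement of luciferase light output / Benchmarks: low control with PBS replacing ATP, high control enzyme plus ATP without compound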
# C8 TRAIL sens – sensitizes caspase-8 expressing cells to TRAIL. NB7+C8 cells + TRAIL, ATPlite viability luminescence. inhibition (viability loss, TRAIL sensitization), % at 10 µM. 360,000 compounds, 1% hits. AID 624354;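 active means compounds causing at least 50% loss of cell viability in the single-dose screen, relative to plate controls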
# PPC-1+TRAIL kill – PPC-1 cancer cell killing with TRAIL present; PPC-1 cells + TRAIL, ATPLite viability luminescence; cell killing (% activity), % at 4 µM or 5 µM; 220,000 compounds, 0.41% hits;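 active means cell killing above 50% in the first pass at 4 µM, then a duplicate retest at 5 µM averaging 50% or more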;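 further: plate controls were cells with TRAIL plus DMSO for no effect and medium-only wells lacking cells for full effect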
# FLuc inh counter – Photinus pyralis luciferase inhibition counter-screen; P08659; ATPLite firefly luciferase biochemical luminescence, 10 min; inhibition, % at 10 µM; 200,000 compounds, 1.5% hits;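 active means inhibition above about 50% when tested at 10 µM, limit read from the data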
# Numbers without * were called inactive; . = no result shown. In the library only some 2% were active in any assay of this set; here they are far more common.
SMILES,HSP90 inh,FLuc stim CS,C8 TRAIL sens,PPC-1+TRAIL kill,FLuc inh counter
CCN1CCN(Cc2ccc(NC(=O)c3cc(NC(=O)c4cc(C)on4)cc(OC)c3)cc2C(F)(F)F)CC1,-4,.,30,.,.
Cc1ccc(NCc2nnc(SCC(=O)O)n2-c2ccc(C)cc2)cc1,-2,0.2,-8,.,82*
COc1ccc(/C=N/c2c(-c3ccc(OC)cc3)nc3n2CCS3)cc1,3,0.4,18,-7,59*
COc1ccc(C(=O)COC(=O)c2cccs2)cc1,.,.,-4,.,.
CNc1nnc(-c2ccncc2)s1,2,1,1,6,-2
CC(C)NC(=O)c1onc(CSc2ccc(F)cc2)c1C(=O)O,-5,1,2,11,-2
O=C(NC(=S)Nc1ccc2c(c1)OCCO2)c1ccccc1,10,0.3,27,11,68*
COc1ccccc1C(=O)Nc1nc2ccc(S(C)(=O)=O)cc2s1,-1,0.8,35,25,20
Cc1ccc(C(=O)Nc2ccc3c(c2)CCC3)o1,2,0.4,33,47,55*
NC(=O)c1ccccc1NC(=O)/C=C/c1cccc(Cl)c1,-3,0.4,20,14,56*
CCOC(=O)C(C(=O)OCC)c1cc(Br)c2noc3c2c1C(=O)c1ccccc1-3,1,1,93*,37,0
COC(=O)CCC(NC(=O)c1cc(-c2ccc3c(c2)OCCO3)oc1C)C(=O)OC (stereo not drawn),5,1,6,18,4
CC[C@]12c3[nH]c4cc(CCC(=O)N(C)C)ccc4c3CCN1C(=O)[C@@H](CC(=O)NC(C)(C)C)C[C@@H]2C(=O)N1CCN(C(=O)c2ccco2)CC1,.,.,-7,.,.
CC(C)(C)C(=O)CSc1ccc(S(=O)(=O)N2CCN(Cc3ccccc3)CC2)cn1,.,.,-1,.,.
Nc1nn2cc(-c3ccc(Br)cc3)nc2c2ccccc12,2,.,51*,40,.
COc1ccc2c(=O)c(-c3ccccc3)coc2c1,4,0.3,41,33,70*
CCOC(=O)c1ccc2ncc(-c3ccccc3)nc2c1,-4,0.3,17,24,74*
O=C(CN(Cc1ccccc1)C(=O)CCl)c1cccc(Br)c1,.,.,97*,.,.
O=c1c2ccccc2nnn1CSc1nnc2sc3ccccc3n12,1,0.4,.,40,58*
O=C1OC[C@H]2CCCN2C(=O)[C@@H](CC(=O)N(CCO)Cc2ccccc2)C/C=C\C[C@H]1Cc1ccc(F)cc1,.,.,3,.,.
COc1cccc2c1CCc1c-2nc2ccccc2c1C(=O)O,5,.,68*,.,.
COc1ccc(-c2cc(C(=O)Nc3ccc(C)c(C)c3)no2)cc1,4,.,-1,.,.
CC(C)(C)N/N=C/c1c(O)n(-c2ccc(Cl)cn2)c(=O)c2ccccc12,-3,1.1,-6,24,-8
Cc1nnc(NC(=O)Cn2nc(C)c3ccccc3c2=O)s1,0,1,-3,.,-3
CC(C)N1CCc2c(sc(NC(=O)c3ccc([N+](=O)[O-])o3)c2C(N)=O)C1,5,.,52*,.,.
SMILES,HSP90 inh,FLuc stim CS,C8 TRAIL sens,PPC-1+TRAIL kill,FLuc inh counter
Cc1cc(C)n(-c2nc(N(c3ccccc3)c3ccccc3)nc(-n3nc(C)cc3C)n2)n1,-1,1,76*,-2,-4
Cc1cc(Br)cc2c1NC(=O)C2(O)CC(=O)c1ccco1 (stereo not drawn),0,1,-4,-2,-2
COc1cc(SC)ccc1C(=O)Nc1ccc(C)cc1C,0,0.6,21,18,36
COc1cccc(OCCSc2nnc3sc4ccccc4n23)c1,-1,0.8,7,34,20
Cc1nc2ccc3nc(NC(=O)c4ccc5c(c4)OCCO5)sc3c2s1,6,0.9,-2,-5,10
CC(=O)c1ccc(Nc2nc(C(N)COCc3ccccc3)cs2)cc1 (stereo not drawn),.,.,6,.,.
COc1cc(C(=S)N2CCCCC2)ccc1OCC(=O)Nc1ccc(F)cc1,-1,.,-3,.,.
COc1ccc(-n2ncc3c(N4CCC(C)CC4)ncnc32)cc1,29*,.,45,.,.
COc1ccc(NC(=O)C2CC2(Cl)Cl)cc1S(=O)(=O)N1CCCCC1 (stereo not drawn),.,.,-6,.,.
CCCCCCCCC1CC(C(=O)Nc2ccccc2)C(=O)O1 (stereo not drawn),.,.,-9,.,.
C(=N\Nc1nc2ccccc2[nH]1)/c1ccc2c(c1)OCO2,4,0.5,4,22,55*
Cc1ccc(/C=C/C(=O)N2CCc3ccccc3C2)cc1,-3,0.5,13,32,51*
CCN(CC)C(=O)c1cccc(-c2csc(C(O)c3cccc(Cl)c3)n2)c1 (stereo not drawn),.,.,5,.,.
Cc1cc(C(=O)Nc2ccc(Cl)cc2)n(-c2ccccc2)n1,-2,.,-3,.,.
Cc1cccc(NC(=S)NNC(=O)c2sccc2C)c1,0,0.6,9,-6,35
CC(NC(=O)C1CCN(CCOc2ccc(Cl)cc2)CC1)c1cccc2ccccc12 (stereo not drawn),.,.,23,.,.
CC1=CC(=O)C(C(C)C)=C/C1=N/OS(=O)(=O)c1ccccc1,2,.,69*,-1,.
CC[C@@]12C(=O)N(c3ccc(C)cc3)C(=O)N1[C@H](c1cccc(C)c1)[C@@H]1C(=O)N(Cc3ccccc3)C(=O)[C@@H]12,.,.,-8,.,.
C/C(=N/NS(=O)(=O)c1ccc(Br)cc1)c1cccc(NC(=O)C2CC2)c1,.,.,-3,.,.
CCC(=O)N(C)CCc1cc2c(c(OC)c1/C=N/NC(=O)c1ccccc1O)OCO2,3,0.7,4,2,32
COc1ccc(C(=O)O/N=C(\N)c2ccc(OC)c(OC)c2)cc1,4,.,62*,.,.
CCOc1ccc(OCc2ccc(C(=O)NCC3CCCO3)o2)cc1 (stereo not drawn),16*,1.1,-5,-1,-7
CN(C)CCNc1ncnc2c1ncn2[C@H]1CN(Cc2ccc3c(c2)OCO3)C[C@@H](CO)O1,.,.,-1,.,.
COc1cccc(N2C(N)=NC(N)=NC2(C)C)c1,2,1,85*,26,4
Cc1nc(NC(=O)c2ccccc2)sc1C,7,.,18,.,.
SMILES,HSP90 inh,FLuc stim CS,C8 TRAIL sens,PPC-1+TRAIL kill,FLuc inh counter
O=C(NCc1ccc(Cl)cc1)c1ccc2ccccc2n1,-2,.,-3,.,.
Cc1ccc(C2=C/C(=C/c3cccs3)C(=O)O2)cc1,4,0.1,-3,13,85*
CCC(=O)N1CCC(C)(C(=O)Nc2ccc(OC)c(OC)c2)C1 (stereo not drawn),.,.,-2,.,.
O=C(NN=Cc1ccccc1O)c1cccc([N+](=O)[O-])c1,.,.,10,.,.
O=C1OCCC1Sc1nnc(-c2ccc3c(c2)OCO3)o1 (stereo not drawn),4,0.4,14,16,60*
COCCNC(=O)CN1CCN(S(=O)(=O)c2ccc3c(c2)CCCC3)CC1,.,.,6,.,.
